Laboratory results published in ChEMBL document CHEMBL1124291, “New actinomycin D analogues as superior chemotherapeutic agents against primary and advanced colon tumors and colon xenografts in nude mice” (J Med Chem, 1988).

Tests used:
[1] = tested on: B16; test: In vivo antitumor activity against B16 melanoma cells at a optimal dose measured as %ILS (%increase life span); type: functional, Mus musculus
In short: (§1)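 BDF1 mice in groups of nine were implanted ip on day 0 with 0.2 mL of 1:5 (w/v) B16 melanoma brei; drugs were given ip. Survival is reported as median survival time in days with range, and as %ILS, with survivors counted on day 65 out of total injected.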

[2] = species: Rattus norvegicus; test: The formation of adrenochrome from epinephrine in the absence of SOD(super oxide dismutase); type: functional
In short: (§2)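 Drug-stimulated superoxide generation with rat liver microsomal enzymes and NADPH as cofactor. NADPH oxidation was read at 340 nm. Adrenochrome formed from epinephrine was read at 480 nm, with or without superoxide dismutase. % stimulation = [(drug-stimulated rate − basal rate)/basal rate] × 100. Values are mean ± standard error of triplicate analyses.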

[3] = tested on: MC-38; test: Number of toxic deaths/number of mice in a group of non tumored mice treated in parallel with the tumor-bearing mice and observed for 100 days at a dose of 1.20 mg/ Kg; value given as 4/9; type: toxicity; conditions: mouse, in vivo, 1.2 mg/kg, 2400 h
In short: (§3)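 Non-tumored CDF1 mice were treated in parallel with colon 38 tumor-bearing mice: iv injections on days 1, 5 and 9, groups of nine. Deaths were counted over 100 days of observation and reported as toxic deaths / mice in group.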

[4] = species: Rattus norvegicus; test: DNA-cleaving ability expressed as % of closed circular pBR322 DNA cleaved at 100 uM conc 100 uM; type: functional
In short: (§4)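 pBR322 DNA (200 μM nucleotides) in 10 mM Tris·HCl pH 7.8 and 50 mM NaCl, with 4 mM Na₂S₂O₄ and 100 μM FeCl₂. Incubated with drug for 1 h at 20 °C, kept air-saturated. Supercoiled and open-circular forms were separated by agarose gel electrophoresis, stained with ethidium bromide and quantitated by densitometry. % cleaved was calculated from the open- and closed-circular amounts.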

[5] = tested on: MC-38; test: Mean survival time of treated / untreated group x100. (number of over 100-day survivors/number of total mice in the group) at a dose 0.60 mg/kg; type: functional, Mus musculus; conditions: dose 0.6 mg/kg
In short: (§5)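 CDF1 mice were implanted sc on day 0 with colon 38 adenocarcinoma fragments (70 mg) and given iv drug on days 1, 5 and 9. %T/C = median survival of treated / untreated × 100. Number of mice surviving over 100 days / group total is given in parentheses.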

[6] = tested on: MC-38; test: Activity against advanced carcinoma C38 tumor in CDF1 Mice at dose 0.60 mg/kg measured as % inhibition of tumor; type: functional; conditions: Mus musculus
[7] = tested on: HT-29; test: 50% inhibition of incorporationf precursor [3H]thymidine into DNA HT-29 cell lines; type: functional, cell-based; conditions: Homo sapiens, HT-29, 2 h
In short: (§6)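 HT-29 colon carcinoma monolayers, 10^4 cells per well, five wells per concentration. Drug exposure lasted 2 h, with [³H]thymidine and [2-¹⁴C]uridine (0.5 μCi each) added for the last hour. Cells were washed, trypsinized, counted and precipitated onto glass-fiber filters with 10% TCA. Acid-precipitable radioactivity was measured. IC50 is the concentration inhibiting 50% of incorporation; data are averages of replicate experiments.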

[8] = species: Rattus norvegicus; test: Percent of the unidentified metabolites isolated from incubation mixture containing rat micro somes; type: functional
In short: (§7)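 Tritiated analogues were incubated with two systems. (T) sonicated P388 cell homogenates, 37 °C for 16 h. (M) liver microsomes from phenobarbital-induced rats, 6 h with an NADPH-generating system (glucose-6-phosphate dehydrogenase plus glucose 6-phosphate). Metabolites and water-soluble conjugates were isolated, separated by HPLC and expressed as percentages.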

[9] = tested on: MC-38; test: Activity against advanced carcinoma C38 tumor in CDF1 Mice at dose 0.30 mg/kg measured as % inhibition of tumor; type: functional; conditions: Mus musculus
[10] = tested on: B16; test: In vivo antitumor activity against B16 melanoma cells at dose 300 ug/Kg /inj measured as Mean survival time (MST); type: functional, Mus musculus; in short: as §1
[11] = species: Rattus norvegicus; test: The formation of adrenochrome from epinephrine in the presence of SOD(super oxide dismutase); + denotes ' Inhibited'; type: functional; in short: as §2
[12] = tested on: P388 (Mus musculus); test: Percent of the tissue bound conjugates isolated from incubation mixture containing tumor cell homogenate(T)
[13] = species: Rattus norvegicus; test: Percent of the uncoverted isolated from incubation mixture containing trat microsomes,; type: functional; in short: as §7
[14] = tested on: P388 (Mus musculus); test: Percent of the unidentified metabolites isolated from incubation mixture containing tumor cell homogenate(T)
[15] = species: Rattus norvegicus; test: Percent of the protein conjugates isolated from incubation mixture containing rat micro somes; type: functional; in short: as §7
[16] = tested on: MC-38; test: Mean survival time of treated / untreated group x100. (number of over 100-day survivors/number of total mice in the group) at a dose 0.30 mg/kg; type: functional, Mus musculus; conditions: dose 0.3 mg/kg; in short: as §5
[17] = species: Rattus norvegicus; test: Stimulation of NADPH oxidation in the presence of rat liver microsomes; type: functional; in short: as §2
[18] = tested on: MC-38; test: Activity against advanced carcinoma C38 tumor in CDF1 mice at dose 1.20 mg/kg measured as % inhibition of tumor; type: functional; conditions: Mus musculus
[19] = tested on: MC-38; test: Number of toxic deaths/number of mice in a group of non tumored mice treated in parallel with the tumor-bearing mice and observed for 100 days at a dose of 0.30 mg/ kg; value given as 0/9; type: functional, Mus musculus; in short: as §3
[20] = species: Rattus norvegicus; test: Percent of the protein conjugates isolated from incubation mixture containing tumor cell homogenate(T); type: functional; in short: as §7
[21] = tested on: P388; test: Antitumor activity in P388/ADR (adriamycin resistant), in male BDF1 mice measured as optimal dose
[22] = tested on: P388 (Mus musculus); test: Percent of the uncoverted isolated from incubation mixture containing tumor cell homogenate(T)
[23] = tested on: HT-29; test: 50% inhibition of incorporationf precursor [3H]thymidine into RNA HT-29 cell lines; type: functional, cell-based; conditions: Homo sapiens, HT-29, 2 h; in the assay text read “[14C]uridine” for “[3H]thymidine”; in short: as §6
[24] = tested on: P388; test: 50% inhibition of incorporation precursor [14C]uridine into RNA P388 cell lines; type: functional, cell-based; conditions: Mus musculus
[25] = tested on: MC-38; test: Number of toxic deaths/number of mice in a group of non tumored mice treated in parallel with the tumor-bearing mice and observed for 100 days at a dose of 0.60 mg/ kg; value given as 0/9; type: functional, Mus musculus; in short: as §3
[26] = species: Rattus norvegicus; test: Percent of the tissue bound conjugates isolated from incubation mixture containing rat microsomes; type: functional; in short: as §7
[27] = species: Rattus norvegicus; test: DNA-cleaving ability expressed as % of closed circular pBR322 DNA cleaved […] conc 50 uM; type: functional; in short: as §4
[28] = tested on: MC-38; test: Mean survival time of treated / untreated group x100. (number of over 100-day survivors/number of total mice in the group) at a dose 1.20 mg/kg; type: functional, Mus musculus; conditions: dose 1.2 mg/kg; in short: as §5
[29] = tested on: pBR322 plasmid DNA; test: DNA-cleaving ability expressed as % of closed circular pBR322 DNA cleaved […]
[30] = species: Rattus norvegicus; test: Percent of the SAD glucuronide and/or sulfate isolated from incubation mixture containing tumor cell homogenate(T) after 8.0, 10.5 min.; type: functional; in short: as §7
[31] = DNA-cleaving ability expressed as % of closed circular pBR322 DNA cleaved at 10 uM conc 10 uM
[32] = tested on: P388; test: 50% inhibition of incorporation of precursor [3H]thymidine into DNA P388 cell lines; type: functional, cell-based; conditions: Mus musculus, P388, 2 h
[33] = tested on: P388; test: Antitumor activity in P388/S(AMD sensitive) in male BDF1 mice measured as optimal dose at dose 0.3-1.8 mg/kg

**Q.** Which ILS [1] does the source give for `Cc1c2oc3c(C)c(O)c(N)c(C(=O)N[C@@H]4C(=O)N[C@H](C(C)C)C(=O)N5CCC[C@H]5C(=O)N(C)CC(=O)N(C)[C@@H](C(C)C)C(=O)O[C@@H]4C)c3nc-2c(C(=O)N[C@@H]2C(=O)N[C@H](C(C)C)C(=O)N3CCC[C@H]3C(=O)N(C)CC(=O)N(C)[C@@H](C(C)C)C(=O)O[C@@H]2C)c(N)c1=O` here?
**A.** 96%

**Q.** What about the Adrenochrome formation [2] of the same compound?
**A.** 19.3 nM min-1 (mg of protein)-1

**Q.** What about the Toxic deaths [3] of the same compound?
**A.** 4

**Q.** And the Activity [4]?
**A.** 65%

**Q.** What about the T/C [5] of the same compound?
**A.** 278%

**Q.** What about the inhibition in vivo at 0.6 mg/kg [6] of the same compound?
**A.** 97%

**Q.** And the IC50 [7]?
**A.** 70 nM

**Q.** And the Activity [8]?
**A.** 15%

**Q.** And the inhibition in vivo at 0.3 mg/kg [9]?
**A.** 95%

**Q.** And the MST [10]?
**A.** 57

**Q.** What about the Adrenochrome formation [11] of the same compound?
**A.** Inhibited

**Q.** What about the Activity [12] of the same compound?
**A.** 7.5%

**Q.** What about the Activity [13] of the same compound?
**A.** 50%

**Q.** And the Activity [14]?
**A.** 10%

**Q.** And the Activity [15]?
**A.** 20%

**Q.** And the T/C [16]?
**A.** 278%

**Q.** And the NADPH oxidation (nM min-1 (mg of protein)-1) [17]?
**A.** 64.3

**Q.** And the inhibition in vivo at 1.2 mg/kg [18]?
**A.** 99%

**Q.** What about the Toxic deaths [19] of the same compound?
**A.** 0

**Q.** What about the Activity [20] of the same compound?
**A.** 5.5%

**Q.** And the optimal dose [21]?
**A.** 1.2 mg/kg

**Q.** What about the Activity [22] of the same compound?
**A.** 30%

**Q.** What about the IC50 [23] of the same compound?
**A.** 55 nM

**Q.** What about the IC50 [24] of the same compound?
**A.** 15 nM

**Q.** What about the Toxic deaths [25] of the same compound?
**A.** 0

**Q.** And the Activity [26]?
**A.** 15%

**Q.** What about the Activity [27] of the same compound?
**A.** 50%

**Q.** And the T/C [28]?
**A.** 211%

**Q.** And the Activity [29]?
**A.** 50%

**Q.** And the Activity [30]?
**A.** 47%

**Q.** And the Activity [31]?
**A.** 35%

**Q.** And the IC50 [32]?
**A.** 12 nM

**Q.** And the optimal dose [33]?
**A.** 0.6 mg/kg
